Experimental data as given in ChEMBL document CHEMBL5356992, “New nitazoxanide derivatives: design, synthesis, biological evaluation, and molecular docking studies as antibacterial and antimycobacterial agents” (RSC Med Chem, 2023).
Values after ≈ are worked out from the molar mass of the structure shown.

Key:
[1] = test system: Staphylococcus aureus; experiment: Antibacterial activity against Staphylococcus aureus ATCC 6538 by broth microdilution method; format: functional
How it was run: (§1)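 CLSI broth microdilution on wild-type strains. E. coli ATCC 8739, P. aeruginosa ATCC 27853 and K. pneumoniae ATCC 10031 served as Gram-negatives. S. aureus ATCC 6538 and E. faecalis ATCC 19433 served as Gram-positives. H. pylori ATCC 700392 was tested as the […]. Ciprofloxacin was the reference drug. MIC is given in μM as the mean of three experiments.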

[2] = test system: Escherichia coli; experiment: Antibacterial activity against Escherichia coli ATCC 8739 by broth microdilution method; format: functional; how it was run: as §1
[3] = test system: Mycobacterium tuberculosis; experiment: Antimycobacterial activity against Mycobacterium tuberculosis H37Rv incubated for 7 days by alamar blue assay; format: functional; conditions: 168 h, time 7 day
How it was run: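 Two-fold serial dilutions in 7H9-S, with growth and sterile controls, incubated at 37 °C for 7 days. Alamar Blue then added and incubated overnight. MIC is the lowest concentration preventing the blue-to-pink change. Means of three experiments.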

[4] = test system: Enterococcus faecalis; experiment: Antibacterial activity against Enterococcus faecalis ATCC 19433 by broth microdilution method; format: functional; how it was run: as §1
[5] = test system: Helicobacter pylori; experiment: Antibacterial activity against Helicobacter pylori ATCC 700392 by broth microdilution method; format: functional; how it was run: as §1
[6] = test system: Klebsiella pneumoniae; experiment: Antibacterial activity against Klebsiella pneumoniae ATCC 10031 by broth microdilution method; format: functional; how it was run: as §1
[7] = test system: Pseudomonas aeruginosa; experiment: Antibacterial activity against Pseudomonas aeruginosa ATCC 27853 by broth microdilution method; format: functional; how it was run: as §1
[8] = test system: Klebsiella pneumoniae; experiment: Potency index, ratio of nitazoxanide MIC to test compound MIC for antibacterial activity against Klebsiella pneumoniae ATCC 10031; format: functional
[9] = test system: Escherichia coli; experiment: Potency index, ratio of nitazoxanide MIC to test compound MIC for antibacterial activity against Escherichia coli ATCC 8739; format: functional
[10] = test system: Enterococcus faecalis; experiment: Potency index, ratio of nitazoxanide MIC to test compound MIC for antibacterial activity against Enterococcus faecalis ATCC 19433; format: functional
[11] = test system: Staphylococcus aureus; experiment: Potency index, ratio of nitazoxanide MIC to test compound MIC for antibacterial activity against Staphylococcus aureus ATCC 6538; format: functional
[12] = Selectivity index, ratio of cytotoxicity against mouse RAW264.7 cells to MIC for Mycobacterium tuberculosis H37Rv; format: toxicity, cell-based; conditions: read-out: Selectivity Index
How it was run: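 SI is cytotoxicity divided by the MABA MIC (μg mL⁻¹) against H37Rv. For cytotoxicity, RAW 264.7 cells were grown in RPMI with 10% FBS and penicillin/streptomycin. About 5000 cells per well were seeded on poly-L-lysine plates and held 24 h at 37 °C, 5% CO2. Compounds were added at 25 μg mL⁻¹ for 48 h, then MTT (0.5 mg mL⁻¹) for 3 h. Formazan was read at 595/625 nm and reported as % inhibition.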

[13] = test system: RAW264.7; experiment: Cytotoxicity against mouse RAW264.7 cells at 25 ug/ml incubated for 48 hrs by MTT assay; format: toxicity, cell-based; conditions: raw264.7, 48 h, at 25 µg/mL
How it was run: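 RAW 264.7 mouse macrophages were grown in RPMI with 10% FBS plus penicillin/streptomycin to 80–90% confluency. About 5000 cells/well were seeded on poly-L-lysine-coated plates and held 24 h at 37 °C, 5% CO2. Compound was added at 25 μg mL−1 for 48 h at 37 °C. MTT (0.5 mg mL−1) was added for 3 h, and formazan was read at 595 and 625 nm. Result is % inhibition.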

[14] = test system: Pseudomonas aeruginosa; experiment: Potency index, ratio of nitazoxanide MIC to test compound MIC for antibacterial activity against Pseudomonas aeruginosa ATCC 27853; format: functional

| SMILES | MIC [1] [µM] | MIC [2] [µM] | MIC [3] [mg/L] | MIC [4] [µM] | MIC [5] [µM] | MIC [6] [µM] | MIC [7] [µM] | Ratio [8] | Ratio [9] | Ratio [10] | Ratio [11] | selectivity ratio [12] | Cell growth inhibition [13] [%] | Ratio [14] |
| --- | --- | --- | --- | --- | --- | --- | --- | --- | --- | --- | --- | --- | --- | --- |
| COc1ccc2c(c1)C(=O)C(=O)N2Cc1cn(-c2ccc(C(=O)Nc3ncc([N+](=O)[O-])s3)c(O)c2)nn1 | 92 (≈ 48 µg/mL) | 15.3 (≈ 8 µg/mL) | > 25 | 184 (≈ 96 µg/mL) | 9.58 (≈ 5 µg/mL) | 491 (≈ 256 µg/mL) |  |  |  |  |  |  |  |  |
| O=C(Nc1ncc([N+](=O)[O-])s1)c1ccc(-n2cc(-c3ccccc3)nn2)cc1O | 29.4 (≈ 12 µg/mL) |  | > 25 | 19.6 (≈ 8 µg/mL) | 14.7 (≈ 6 µg/mL) | 39.2 (≈ 16 µg/mL) |  |  |  |  |  |  |  |  |
| O=C(Nc1ncc([N+](=O)[O-])s1)c1ccc(-n2cc(CO)nn2)cc1O |  |  | > 25 | 132 (≈ 48 µg/mL) | 44.1 (≈ 16 µg/mL) | 88.3 (≈ 32 µg/mL) | 353 (≈ 128 µg/mL) |  |  |  |  |  |  |  |
| Cc1ccc2c(c1)C(=O)C(=O)N2Cc1cn(-c2ccc(C(=O)Nc3ncc([N+](=O)[O-])s3)c(O)c2)nn1 | 506 (≈ 256 µg/mL) | 1.48 (≈ 0.748 µg/mL) | > 25 | 5.93 (≈ 3 µg/mL) | 2.96 (≈ 1.5 µg/mL) | 3.95 (≈ 2 µg/mL) | 7.91 (≈ 4 µg/mL) | <=20 | 20 | 25 |  |  |  |  |
| O=C(Nc1ncc([N+](=O)[O-])s1)c1ccc(-n2cc(CSc3nc4ccccc4s3)nn2)cc1O | 3.9 (≈ 2 µg/mL) | 3.9 (≈ 2 µg/mL) | > 25 |  | 15.6 (≈ 8 µg/mL) | 23.4 (≈ 12 µg/mL) | 31.3 (≈ 16 µg/mL) |  | 20 |  | 25 |  |  |  |
| [N-]=[N+]=Nc1ccc(C(=O)Nc2ncc([N+](=O)[O-])s2)c(O)c1 | 9.79 (≈ 3 µg/mL) | 4.89 (≈ 1.5 µg/mL) | 3.12 (≈ 10.2 µM) | 26.1 (≈ 8 µg/mL) | 104 (≈ 32 µg/mL) | 313 (≈ 96 µg/mL) |  |  | 20 |  |  | 8 | 28.53 |  |
| O=C(Nc1ncc([N+](=O)[O-])s1)c1ccc(-n2cc(CN3CCN(c4ccccc4)CC3)nn2)cc1O | 505 (≈ 256 µg/mL) | 11.8 (≈ 6 µg/mL) | > 25 | 1.97 (≈ 0.998 µg/mL) | 31.6 (≈ 16 µg/mL) | 253 (≈ 128 µg/mL) | 2.96 (≈ 1.5 µg/mL) |  |  | 25 |  |  |  | >50 |
| O=C(O)c1cn(C2CC2)c2cc(N3CCNCC3)c(F)cc2c1=O [CIPROFLOXACIN] | 3.01 (≈ 0.997 µg/mL) | 0.3 (≈ 0.0994 µg/mL) |  | 6.03 (≈ 2 µg/mL) | 1.5 (≈ 0.497 µg/mL) | 9.05 (≈ 3 µg/mL) | 4.53 (≈ 1.5 µg/mL) |  |  |  |  |  |  |  |
| CC[C@@H](CO)NCCN[C@@H](CC)CO [ETHAMBUTOL] |  |  | 1.56 (≈ 7.64 µM) |  |  |  |  |  |  |  |  |  |  |  |
| NNC(=O)c1ccncc1 [ISONIAZID] |  |  | 0.05 (≈ 0.365 µM) |  |  |  |  |  |  |  |  |  |  |  |
| CC(=O)Oc1ccccc1C(=O)Nc1ncc([N+](=O)[O-])s1 [NITAZOXANIDE] | 104 (≈ 32 µg/mL) | 104 (≈ 32 µg/mL) |  | 156 (≈ 48 µg/mL) | 13 (≈ 4 µg/mL) | 182 (≈ 56 µg/mL) | 417 (≈ 128 µg/mL) |  |  |  |  | 4 | 20.65 |  |
| CO[C@H]1/C=C/O[C@@]2(C)Oc3c(C)c(O)c4c(O)c(c(/C=N/N5CCN(C)CC5)c(O)c4c3C2=O)NC(=O)/C(C)=C\C=C\[C@H](C)[C@H](O)[C@@H](C)[C@@H](O)[C@@H](C)[C@H](OC(C)=O)[C@@H]1C [RIFAMPIN] |  |  | 0.1 (≈ 0.122 µM) |  |  |  |  |  |  |  |  |  |  |  |
| O=C(Nc1ncc([N+](=O)[O-])s1)c1ccccc1O [TIZOXANIDE] | 151 (≈ 40 µg/mL) | 181 (≈ 48 µg/mL) |  | 136 (≈ 36 µg/mL) | 11.3 (≈ 3 µg/mL) | 241 (≈ 64 µg/mL) | 362 (≈ 96 µg/mL) |  |  |  |  |  |  |  |
